Measured values taken from ChEMBL document CHEMBL1156597, “Structure-activity relationship of kahalalide F synthetic analogues” (J Med Chem, 2008).

How the values were obtained:
[1] = test system: A549; assay: Cytotoxicity against human A549 cells after 48 hrs by SRB assay; type: functional, cell-based; conditions: for LC50 / TGI / GI50: Homo sapiens, A549, 48 h; for GI50: read-out: GI50
Summary of the method: (§1)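 Cells grown in RPMI 1640 with 10% FBS and penicillin/streptomycin at 37 °C and 5% CO₂, trypsinized, then seeded at 5 × 10³/well. After 18 h drug-free attachment, samples in DMSO/EtOH/PBS (0.5:0.5:99) were added for 48 h continuous exposure. Cells were fixed with cold TCA (1 h, 4 °C) and stained with SRB (10 min). Tris-solubilized stain read at 490 nm. Triplicate wells, mean ± SD; GI₅₀ derived.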

[2] = test system: HT-29; assay: Cytotoxicity against human HT29 cells after 48 hrs by SRB assay; type: functional, cell-based; conditions: for CC50 / GI50 / TGI: Homo sapiens, HT-29, 48 h; for CC50: read-out: LC50 (the source's name); summary of the method: as §1
[3] = test system: SK-MEL-28; assay: Cytotoxicity against human SK-MEL-28 cells after 48 hrs by SRB assay; type: functional, cell-based; summary of the method: as §1
[4] = test system: DU-145; assay: Cytotoxicity against human DU145 cells after 48 hrs by SRB assay; type: functional, cell-based; summary of the method: as §1
[5] = Cytotoxicity against human IGROV-ET cells after 48 hrs by SRB assay; type: functional; conditions: for CC50: read-out: LC50 (the source's name); summary of the method: as §1
[6] = Cytotoxicity against human HeLa-APL cells after 48 hrs by SRB assay; type: functional; summary of the method: as §1
[7] = Cytotoxicity against human IGROV cells after 48 hrs by SRB assay; type: functional; conditions: for CC50: read-out: LC50 (the source's name); summary of the method: as §1
[8] = test system: SK-BR-3; assay: Cytotoxicity against human SKBR3 cells after 48 hrs by SRB assay; type: functional; conditions: SK-BR-3, 48 h; summary of the method: as §1
[9] = test system: PANC-1; assay: Cytotoxicity against human PANC1 cells after 48 hrs by SRB assay; type: functional; conditions: PANC-1, 48 h; summary of the method: as §1
[10] = test system: LoVo; assay: Cytotoxicity against human LoVo cells after 48 hrs by SRB assay; type: functional
[11] = test system: HeLa; assay: Cytotoxicity against human HeLa cells after 48 hrs by SRB assay; type: functional; summary of the method: as §1
[12] = read-out: LC50 (the source's name)

C/C=C1\NC(=O)[C@H](Cc2ccccc2)NC(=O)[C@@H](C(C)C)NC(=O)[C@@H]([C@H](C)CC)NC(=O)[C@H](NC(=O)[C@H](NC(=O)[C@H](NC(=O)CCCC(C)C)C(C)C)[C@H](C)CC)[C@H](C)OC(=O)[C@H](C(C)C)NC1=O
LC50 [1]: 14.8 µM | CC50 [2]: 40 µM

C/C=C1\NC(=O)[C@H](Cc2ccccc2)NC(=O)[C@@H](C(C)C)NC(=O)[C@@H]([C@H](C)CC)NC(=O)[C@H](NC(=O)[C@H](NC(=O)[C@H](CCCN)NC(=O)[C@H]2CCCN2C(=O)[C@H](NC(=O)[C@@H](NC(=O)[C@@H](NC(=O)[C@H](NC(=O)/C=C/C=C/C)C(C)C)[C@@H](C)O)C(C)C)C(C)C)[C@H](C)CC)[C@H](C)OC(=O)[C@H](C(C)C)NC1=O
Activity [1]: 3.43 ×10⁻⁶ M | Activity [2]: 6.85 ×10⁻⁷ M | Activity [3]: 6.85 ×10⁻⁶ M | Activity [4]: 6.85 ×10⁻⁶ M

C/C=C1\NC(=O)[C@H](Cc2ccccc2)NC(=O)[C@@H](C(C)C)NC(=O)[C@@H]([C@H](C)CC)NC(=O)[C@H](NC(=O)[C@H](NC(=O)[C@H](CCCN)NC(=O)[C@H]2CCCN2C(=O)[C@H](NC(=O)[C@@H](NC(=O)[C@@H](NC(=O)[C@H](NC(=O)CCC)C(C)C)[C@@H](C)O)C(C)C)C(C)C)[C@H](C)CC)[C@H](C)OC(=O)[C@H](C(C)C)NC1=O
Activity [1]: 3.48 ×10⁻⁶ M | Activity [2]: 1.74 ×10⁻⁶ M | Activity [3]: 3.48 ×10⁻⁶ M | Activity [4]: 1.74 ×10⁻⁶ M

C/C=C1\NC(=O)[C@H](Cc2ccccc2)NC(=O)[C@@H](C(C)C)NC(=O)[C@@H]([C@H](C)CC)NC(=O)[C@H](NC(=O)[C@H](NC(=O)[C@H](CCCN)NC(=O)[C@H]2CCCN2C(=O)[C@H](NC(=O)[C@@H](NC(=O)[C@@H](NC(=O)[C@H](NC(=O)CCCO)C(C)C)[C@@H](C)O)C(C)C)C(C)C)[C@H](C)CC)[C@H](C)OC(=O)[C@H](C(C)C)NC1=O
Activity [1]: 6.89 ×10⁻⁶ M | Activity [2]: 6.89 ×10⁻⁶ M | Activity [3]: 6.89 ×10⁻⁶ M | Activity [4]: 6.89 ×10⁻⁶ M

C/C=C1\NC(=O)[C@H](Cc2ccccc2)NC(=O)[C@@H](C(C)C)NC(=O)[C@@H]([C@H](C)CC)NC(=O)[C@H](NC(=O)[C@H](NC(=O)[C@H](CCCN)NC(=O)[C@H]2CCCN2C(=O)[C@H](NC(=O)[C@@H](NC(=O)[C@@H](NC(=O)[C@H](NC(=O)c2ccc(C)cc2)C(C)C)[C@@H](C)O)C(C)C)C(C)C)[C@H](C)CC)[C@H](C)OC(=O)[C@H](C(C)C)NC1=O
GI50 [5]: 421 nM | GI50 ([5]; read-out: GI50): 365 nM | CC50 [5]: 422 nM | GI50 [6]: 950 nM | TGI [6]: 898 nM | GI50 [7]: 447 nM | GI50 ([7]; read-out: GI50): 479 nM | CC50 [7]: 394 nM

C/C=C1\NC(=O)[C@H](Cc2ccccc2)NC(=O)[C@@H](C(C)C)NC(=O)[C@@H]([C@H](C)CC)NC(=O)[C@H](NC(=O)[C@H](NC(=O)[C@H](NC(=O)[C@@H](NC(=O)[C@@H](NC(=O)[C@H](NC(=O)CCCC(C)C)C(C)C)[C@@H](C)O)C(C)C)C(C)C)[C@H](C)CC)[C@H](C)OC(=O)[C@H](C(C)C)NC1=O
LC50 [1]: 11.3 µM | TGI [1]: 20.8 µM | GI50 [1]: 23 µM | GI50 [2]: 9.89 µM | TGI [2]: 61.6 µM | CC50 [2]: 30.6 µM

C/C=C1\NC(=O)[C@H](Cc2ccccc2)NC(=O)[C@@H](C(C)C)NC(=O)[C@@H]([C@H](C)CC)NC(=O)[C@H](NC(=O)[C@H](NC(=O)[C@H](CCCN)NC(=O)[C@H]2CCCN2C(=O)[C@H](NC(=O)[C@@H](NC(=O)[C@@H](NC(=O)[C@H](NC(=O)CC(C)(C)C)C(C)C)[C@@H](C)O)C(C)C)C(C)C)[C@H](C)CC)[C@H](C)OC(=O)[C@H](C(C)C)NC1=O
Activity [1]: 1.71 ×10⁻⁶ M | Activity [2]: 3.42 ×10⁻⁷ M | Activity [3]: 3.42 ×10⁻⁶ M | Activity [4]: 3.42 ×10⁻⁷ M

C/C=C1\NC(=O)[C@H](Cc2ccccc2)NC(=O)[C@@H](C(C)C)NC(=O)[C@@H]([C@H](C)CC)NC(=O)[C@H](NC(=O)[C@H](NC(=O)[C@H](CCCN)NC(=O)[C@H]2CCCN2C(=O)[C@H](NC(=O)[C@@H](NC(=O)[C@@H](NC(=O)[C@H](NC(=O)[C@H](NC(=O)C(C)C)[C@H](C)CC)C(C)C)[C@@H](C)O)C(C)C)C(C)C)[C@H](C)CC)[C@H](C)OC(=O)[C@H](C(C)C)NC1=O
Activity [1]: 6.46 ×10⁻⁶ M | Activity [2]: 6.46 ×10⁻⁶ M | Activity [3]: 6.46 ×10⁻⁶ M | Activity [4]: 6.46 ×10⁻⁶ M

CC[C@@H](C)[C@@H](NC(=O)[C@H](CCCN)NC(=O)[C@H]1CCCN1C(=O)[C@H](NC(=O)[C@@H](NC(=O)[C@@H](NC(=O)[C@H](NC(=O)CCCC(C)C)C(C)C)[C@@H](C)O)C(C)C)C(C)C)C(=O)N[C@H]1C(=O)N[C@H]([C@H](C)CC)C(=O)N[C@H](C(C)C)C(=O)N[C@@H](Cc2ccccc2)C(=O)N/C(=C\c2ccccc2)C(=O)N[C@@H](C(C)C)C(=O)O[C@H]1C
LC50 [1]: 1.11 µM | TGI [8]: 1150 nM | GI50 ([8]; read-out: GI50): 601 nM | CC50 [8, 12]: 806 nM | GI50 [2]: 5.13 µM | TGI [2]: 10.1 µM | CC50 [2]: 5.22 µM | CC50 [5]: 629 nM | CC50 ([3]; Homo sapiens, SK-MEL-28, 48 h, read-out: LC50 (the source's name)): 1390 nM | LC50 (concentration giving 50% net cell kill) [6]: 704 nM | GI50 [9]: 4.54 µM | TGI [9]: 4.45 µM | CC50 [9, 12]: 2140 nM | TGI ([4]; Homo sapiens, DU-145, 48 h): 1120 nM | GI50 ([4]; Homo sapiens, DU-145, 48 h, read-out: GI50): 1390 nM | CC50 ([4]; Homo sapiens, DU-145, 48 h, read-out: LC50 (the source's name)): 893 nM | GI50 [10]: 836 nM | TGI [10]: 1420 nM | CC50 [10, 12]: 1890 nM | GI50 [11]: 1500 nM | TGI [11]: 1180 nM | CC50 [11, 12]: 936 nM | CC50 [7]: 559 nM

C/C=C1\NC(=O)[C@H](Cc2ccccc2)NC(=O)[C@@H](C(C)C)NC(=O)[C@@H]([C@H](C)CC)NC(=O)[C@H](NC(=O)[C@H](NC(=O)[C@H](CCCN)NC(=O)[C@H]2CCCN2C(=O)[C@H](NC(=O)[C@@H](NC(=O)[C@@H](NC(=O)[C@H](NC(=O)CCCOC(C)=O)C(C)C)[C@@H](C)O)C(C)C)C(C)C)[C@H](C)CC)[C@H](C)OC(=O)[C@H](C(C)C)NC1=O
Activity [1]: 6.7 ×10⁻⁶ M | Activity [2]: 6.7 ×10⁻⁶ M | Activity [3]: 6.7 ×10⁻⁶ M | Activity [4]: 6.7 ×10⁻⁶ M

C/C=C1\NC(=O)[C@H](Cc2ccccc2)NC(=O)[C@@H](C(C)C)NC(=O)[C@@H]([C@H](C)CC)NC(=O)[C@H](NC(=O)[C@H](NC(=O)[C@H](CCCN)NC(=O)[C@H]2CCCN2C(=O)[C@H](NC(=O)[C@@H](NC(=O)[C@@H](NC(=O)[C@H](NC(C)=O)C(C)C)[C@@H](C)O)C(C)C)C(C)C)[C@H](C)CC)[C@H](C)OC(=O)[C@H](C(C)C)NC1=O
Activity [1]: 7.11 ×10⁻⁶ M | Activity [2]: 7.11 ×10⁻⁶ M | Activity [3]: 7.11 ×10⁻⁶ M | Activity [4]: 7.11 ×10⁻⁶ M

C/C=C1\NC(=O)[C@H](Cc2ccccc2)NC(=O)[C@@H](C(C)C)NC(=O)[C@@H]([C@H](C)CC)NC(=O)[C@H](NC(=O)[C@H](NC(=O)[C@H](CCCN)NC(=O)[C@H]2CCCN2C(=O)[C@H](NC(=O)[C@@H](NC(=O)[C@@H](NC(=O)[C@H](NC(=O)C(F)(F)F)C(C)C)[C@@H](C)O)C(C)C)C(C)C)[C@H](C)CC)[C@H](C)OC(=O)[C@H](C(C)C)NC1=O
Activity [1]: 6.84 ×10⁻⁶ M | Activity [2]: 3.42 ×10⁻⁶ M | Activity [3]: 6.84 ×10⁻⁶ M | Activity [4]: 3.42 ×10⁻⁶ M

C/C=C1\NC(=O)[C@H](Cc2ccccc2)NC(=O)[C@@H](C(C)C)NC(=O)[C@@H]([C@H](C)CC)NC(=O)[C@H](NC(=O)[C@H](NC(=O)[C@H](CCCN)NC(=O)[C@H]2CCCN2C(=O)[C@H](NC(=O)[C@@H](NC(=O)[C@@H](NC(=O)[C@H](NC(=O)c2ccc3c(c2)OCO3)C(C)C)[C@@H](C)O)C(C)C)C(C)C)[C@H](C)CC)[C@H](C)OC(=O)[C@H](C(C)C)NC1=O
LC50 [1]: 1.33 µM | TGI [1]: 1.04 µM | GI50 [1]: 0.64 µM | GI50 [2]: 0.413 µM | TGI [2]: 0.514 µM | CC50 [2]: 0.409 µM

C/C=C1\NC(=O)[C@H](Cc2ccccc2)NC(=O)[C@@H](C(C)C)NC(=O)[C@@H]([C@H](C)CC)NC(=O)[C@H](NC(=O)[C@H](NC(=O)[C@H](CCCN)NC(=O)[C@H]2CCCN2C(=O)[C@H](NC(=O)[C@@H](NC(=O)[C@@H](NC(=O)[C@H](NC(=O)CCCOC(=O)CCOC(C)=O)C(C)C)[C@@H](C)O)C(C)C)C(C)C)[C@H](C)CC)[C@H](C)OC(=O)[C@H](C(C)C)NC1=O
Activity [1]: 6.33 ×10⁻⁷ M | Activity [2]: 6.33 ×10⁻⁷ M | Activity [3]: 6.33 ×10⁻⁷ M | Activity [4]: 6.33 ×10⁻⁷ M

C/C=C1\NC(=O)[C@H](Cc2ccccc2)NC(=O)[C@@H](C(C)C)NC(=O)[C@@H]([C@H](C)CC)NC(=O)[C@H](NC(=O)[C@H](NC(=O)[C@H](CCCN)NC(=O)[C@H]2CCCN2C(=O)[C@H](NC(=O)[C@@H](NC(=O)[C@@H](NC(=O)[C@H](NC(=O)CCC(C)C)C(C)C)[C@@H](C)O)C(C)C)C(C)C)[C@H](C)CC)[C@H](C)OC(=O)[C@H](C(C)C)NC1=O
Activity [1]: 3.42 ×10⁻⁷ M | Activity [2]: 3.42 ×10⁻⁷ M | Activity [3]: 3.42 ×10⁻⁶ M | Activity [4]: 3.42 ×10⁻⁷ M
